Experimental data: ChEMBL document CHEMBL1687890, “Design, synthesis, pharmacological evaluation, and structure-activity study of novel endomorphin analogues with multiple structural modifications” (J Med Chem, 2011)

Legend:
[1] = target: Mu-type opioid receptor (Rattus norvegicus) (UniProt P33535); test: Agonist activity at mu opioid receptor in rat brain membrane by [35S]GTPgammaS binding assay relative to baseline; type: functional, cell membranes
[2] = target: Mu-type opioid receptor (Rattus norvegicus) (UniProt P33535); test: Agonist activity at opioid receptor in mu rat brain membrane by [35S]GTPgammaS binding assay relative to baseline in presence of opioid-selective antagonist naloxone; type: functional, cell membranes
Mu-type opioid receptor [3] = target: T1, Mu-type opioid receptor (Rattus norvegicus, UniProt P33535); test: Displacement of [3H]DAMGO from mu opioid receptor in rat brain membrane homogenate by liquid scintillation counting; type: cell membranes
T1 sequence (P33535 whole entry): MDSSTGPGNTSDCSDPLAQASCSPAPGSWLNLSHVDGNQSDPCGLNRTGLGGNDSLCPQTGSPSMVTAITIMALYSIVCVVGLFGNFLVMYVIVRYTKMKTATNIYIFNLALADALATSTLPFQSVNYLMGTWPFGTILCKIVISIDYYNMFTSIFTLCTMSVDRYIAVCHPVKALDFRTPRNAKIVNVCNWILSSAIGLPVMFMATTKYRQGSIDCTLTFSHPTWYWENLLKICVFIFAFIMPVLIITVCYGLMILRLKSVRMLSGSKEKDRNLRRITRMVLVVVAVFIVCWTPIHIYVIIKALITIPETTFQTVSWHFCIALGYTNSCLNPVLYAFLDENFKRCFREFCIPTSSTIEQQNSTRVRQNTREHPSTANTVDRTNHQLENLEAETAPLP

Rattus norvegicus = species on record: Rattus norvegicus; test: Selectivity ratio of Ki for delta opioid receptor in rat brain to mu opioid receptor in rat brain; type: tissue-based
[4] = target: Delta-type opioid receptor (Rattus norvegicus, UniProt P33533); test: Displacement of [3H][Ile5,6]deltorphin2 from delta opioid receptor in rat brain membrane homogenate by liquid scintillation counting; type: cell membranes
Chain of Delta-type opioid receptor (P33533 whole entry): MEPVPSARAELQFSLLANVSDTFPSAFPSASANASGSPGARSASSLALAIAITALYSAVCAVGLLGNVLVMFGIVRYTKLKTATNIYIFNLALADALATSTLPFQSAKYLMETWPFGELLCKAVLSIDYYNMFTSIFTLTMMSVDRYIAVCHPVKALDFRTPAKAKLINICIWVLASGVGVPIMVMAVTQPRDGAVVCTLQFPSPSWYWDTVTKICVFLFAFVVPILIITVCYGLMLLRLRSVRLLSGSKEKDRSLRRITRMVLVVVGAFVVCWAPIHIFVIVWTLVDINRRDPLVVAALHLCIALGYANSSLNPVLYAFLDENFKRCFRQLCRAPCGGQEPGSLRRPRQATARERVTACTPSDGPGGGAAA

Mu-type opioid receptor [5] = target: T1, Mu-type opioid receptor; test: Agonist activity at mu opioid receptor in rat brain membrane by [35S]GTPgammaS binding assay; type: functional, cell membranes
[6] = Half life in rat brain homogenate by RP-HPLC; type: ADME, tissue-based
How it was run: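 Peptide (1 mM stock in 50 mM Tris-HCl pH 7.4, 1:10 into homogenate) incubated at 37 °C with crude rat brain homogenate (5.0 mg/mL protein). Aliquots quenched with HCl, centrifuged, supernatant run on RP-HPLC. k from linear regression of ln(A/A0) vs time over at least 5 time points; t1/2 = ln2/k, pseudo-first-order. At least three experiments.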

Chain of Mu-type opioid receptor (Rattus norvegicus) (P33535 whole entry): as the sequence (P33535 whole entry) above

`C[C@@H](NC(=O)[C@@H](N)Cc1ccc(O)cc1)C(=O)NCC(=O)N(C)[C@@H](Cc1ccccc1)C(=O)NCCO` gave an Emax [1] of 178% and an Emax [2] of 119%.

With `Cc1cc(CC(N)C(=O)N[C@@H]2CCCC[C@@H]2C(=O)N[C@@H](Cc2c[nH]c3ccccc23)C(=O)N[C@@H](C(N)=O)[C@H](C)c2ccccc2)cc(C)c1O` (some centres undefined) the Ki (Mu-type opioid receptor [3]) was 0.00411 µM, the Ratio Ki (Rattus norvegicus) was 69 and the Ki [4] was 0.287 µM.

`Cc1cc(CC(N)C(=O)N[C@@H]2CCCC[C@@H]2C(=O)N[C@@H](Cc2c[nH]c3ccccc23)C(=O)N[C@H](C(N)=O)[C@@H](C)c2ccccc2)cc(C)c1O` (some centres undefined) showed an EC50 (Mu-type opioid receptor [5]) of 0.0221 µM, a Ki (Mu-type opioid receptor [3]) of 0.00093 µM and a Ratio Ki (Rattus norvegicus) of 132. The Emax [1] was 162%, the Ki [4] was 0.123 µM and the Emax [2] was 145%.

`NC(=O)C(Cc1ccc(F)cc1)NC(=O)[C@H](Cc1ccccc1)NC(=O)[C@H]1CCCC[C@H]1NC(=O)[C@@H](N)Cc1ccc(O)cc1` (some centres undefined) gave a Ki [4] of 0.366 µM.

In the case of `Cc1cc(CC(N)C(=O)N[C@@H]2CCCC[C@@H]2C(=O)N[C@@H](Cc2ccccc2)C(=O)NC(Cc2ccc(F)cc2)C(N)=O)cc(C)c1O` (some centres undefined), the half-life [6] is reported as > 20 h and the Ki [4] is reported as 0.096 µM.

For `NC(=O)[C@H](Cc1ccccc1)NC(=O)[C@H](Cc1c[nH]c2ccccc12)NC(=O)[C@@H]1CCCN1C(=O)[C@@H](N)Cc1ccc(O)cc1` [ENDOMORPHIN-1], the half-life [6] was 0.105 h, the Emax [1] was 149% and the Emax [2] was 124%.

For `NC(=O)C(Cc1ccc(F)cc1)NC(=O)[C@H](Cc1c[nH]c2ccccc12)NC(=O)[C@H]1CCCC[C@H]1NC(=O)[C@@H](N)Cc1ccc(O)cc1` (some centres undefined), the half-life [6] was > 20 h, the EC50 (Mu-type opioid receptor [5]) was 0.38 µM and the Ki (Mu-type opioid receptor [3]) was 0.0032 µM. It also gave a Ratio Ki (Rattus norvegicus) of 178, an Emax [1] of 174% and a Ki [4] of 0.571 µM. It also gave an Emax [2] of 125%.

Compound `C[C@H](c1ccccc1)[C@@H](NC(=O)[C@H](Cc1c[nH]c2ccccc12)NC(=O)[C@H]1CCCC[C@H]1NC(=O)[C@@H](N)Cc1ccc(O)cc1)C(N)=O` has a Ki (Mu-type opioid receptor [3]) of 0.0346 µM, a Ratio Ki (Rattus norvegicus) of 97 and a Ki [4] of 3.36 µM.

With `Cc1cc(CC(N)C(=O)N[C@@H]2CCCC[C@@H]2C(=O)N[C@@H](Cc2c[nH]c3ccccc23)C(=O)NC(Cc2ccc(F)cc2)C(N)=O)cc(C)c1O` (some centres undefined) the EC50 (Mu-type opioid receptor [5]) was 0.0081 µM, the Ki (Mu-type opioid receptor [3]) was 0.0111 µM and the Ratio Ki (Rattus norvegicus) was 237. It also gave an Emax [1] of 163%, a Ki [4] of 2.64 µM and an Emax [2] of 127%.

`NC(=O)C(Cc1ccc(F)cc1)NC(=O)[C@H](Cc1c[nH]c2ccccc12)NC(=O)[C@@H]1CCCC[C@@H]1NC(=O)[C@@H](N)Cc1ccc(O)cc1` (some centres undefined) gave a Ki (Mu-type opioid receptor [3]) of 0.143 µM, a Ratio Ki (Rattus norvegicus) of 54 and a Ki [4] of 7.82 µM.

In the case of `C[C@@H](c1ccccc1)[C@H](NC(=O)[C@H](Cc1c[nH]c2ccccc12)NC(=O)[C@H]1CCCC[C@H]1NC(=O)[C@@H](N)Cc1ccc(O)cc1)C(N)=O`, the half-life [6] is reported as > 20 h, the EC50 (Mu-type opioid receptor [5]) is reported as 0.264 µM and the Ki (Mu-type opioid receptor [3]) is reported as 0.0042 µM. It also gave a Ratio Ki (Rattus norvegicus) of 343, an Emax [1] of 162% and a Ki [4] of 1.44 µM. It also gave an Emax [2] of 130%.

For `NC(=O)[C@H](Cc1ccccc1)NC(=O)[C@H](Cc1ccccc1)NC(=O)[C@@H]1CCCN1C(=O)[C@@H](N)Cc1ccc(O)cc1` [ENDOMORPHIN 2], the half-life [6] was 0.095 h, the Emax [1] was 163% and the Emax [2] was 123%.

With `Cc1cc(CC(N)C(=O)N[C@@H]2CCCC[C@@H]2C(=O)N[C@@H](Cc2ccccc2)C(=O)N[C@H](C(N)=O)[C@@H](C)c2ccccc2)cc(C)c1O` (some centres undefined) the half-life [6] was > 20 h, the EC50 (Mu-type opioid receptor [5]) was 0.017 µM and the Ki (Mu-type opioid receptor [3]) was 0.00047 µM. For the same compound, the Ratio Ki (Rattus norvegicus) was 302, the Emax [1] was 159% and the Ki [4] was 0.142 µM. For the same compound, the Emax [2] was 146%.

Compound `Cc1cc(CC(N)C(=O)N[C@@H]2CCCC[C@@H]2C(=O)N[C@@H](Cc2ccccc2)C(=O)N[C@@H](C(N)=O)[C@H](C)c2ccccc2)cc(C)c1O` (some centres undefined) has a Ki (Mu-type opioid receptor [3]) of 0.0097 µM, a Ratio Ki (Rattus norvegicus) of 20 and a Ki [4] of 0.198 µM.

`C[C@@H](c1ccccc1)[C@H](NC(=O)[C@H](Cc1ccccc1)NC(=O)[C@H]1CCCC[C@H]1NC(=O)[C@@H](N)Cc1ccc(O)cc1)C(N)=O` gave a Ki [4] of 0.661 µM.

`C[C@H](c1ccccc1)[C@@H](NC(=O)[C@H](Cc1ccccc1)NC(=O)[C@H]1CCCC[C@H]1NC(=O)[C@@H](N)Cc1ccc(O)cc1)C(N)=O` showed a Ki [4] of 1.27 µM.

In the case of `NC(=O)C(Cc1ccc(F)cc1)NC(=O)[C@H](Cc1ccccc1)NC(=O)[C@@H]1CCCC[C@@H]1NC(=O)[C@@H](N)Cc1ccc(O)cc1` (some centres undefined), the Ki [4] is reported as 0.689 µM.
